Measurements from different studies.
Target: Tyrosine-protein kinase FRK (FRK, Homo sapiens, UniProt P42685)

C[C@H]1CCN(c2nccc(-c3cnn4ncccc34)n2)C1 — remaining binding (binding; 1 µM): 100%
CN1CCN(c2cnc3c(C4CCN(C(=O)c5ccc(OC(F)(F)F)cc5N)CC4)ncnc3c2)CC1 — remaining binding (cell-free assay, competition with immobilised ligand; 1 µM): 100%
C[C@@H](c1ccc(-n2cnc3c(N)ncnc32)cc1)N1CCc2nn(C)c(Cc3ccccc3)c2C1=O — remaining binding (binding, competition with immobilised ligand; 0.1 µM): 91%
CNC(=O)Nc1ccc2c(c1)[C@@]1(CC2)OC(=O)N(CC(=O)N(Cc2ccc(F)cc2)[C@@H](C)C(F)(F)F)C1=O — remaining binding (cell-free assay, competition with immobilised ligand; 1 µM): 95%
F[C@@H]1CCN(c2nccc(-c3cnn4ncccc34)n2)C1 — remaining binding (binding; 1 µM): 88%
CCN1CCN(Cc2ccc(C(=O)Nc3ccc(C)c(Oc4ccc5c(c4)CC(=O)N5)c3)cc2C(F)(F)F)CC1 — remaining binding (binding, competition with immobilised ligand; 1 µM): 13%
O=C(Nc1cnc(Oc2ccc(F)cc2)nc1)N1CCc2ncccc2[C@@H]1c1ccc(F)cc1 — remaining binding (cell-free assay, competition with immobilised ligand; 1 µM): 98%
CN(C)c1nccc(-c2cnn3ncccc23)n1 — remaining binding (binding, competition with immobilised ligand; 1 µM): 100%
O=C(NCCCN1CCOCC1)c1ccc(Nc2nccc(-c3cc4ccccc4s3)n2)cc1 — remaining binding (binding, competition with immobilised ligand; 1 µM): 99%
CCCOc1ccc([C@H]2[C@H](C(=O)O)[C@@H](c3ccc4c(c3)OCO4)CN2CC(=O)Nc2c(CC)cccc2CC)cc1 — remaining binding (cell-free assay, competition with immobilised ligand; 1 µM): 100%
N[C@H]1CCN(c2nccc(-c3cnn4ncccc34)n2)C1 — remaining binding (binding, competition with immobilised ligand; 1 µM): 100%
COc1cnc(Nc2cccc(S(N)(=O)=O)c2)nc1N1CCN(c2ccccc2)CC1 — remaining binding (binding, competition with immobilised ligand; 1 µM): 100%
COc1ncc2cc3ccccc3nc2c1C#N — remaining binding (cell-free assay, competition with immobilised ligand; 5 µM): 99%
O=C(c1ccc(Nc2nccc(-c3cc4ccccc4s3)n2)cc1)N1CCC(N2CCCC2)CC1 — remaining binding (binding, competition with immobilised ligand; 1 µM): 83%
C[C@@H](c1cccc(C#N)c1)n1cc(Cl)cc(C(N)=O)c1=N — remaining binding (cell-free assay, competition with immobilised ligand; 1 µM): 100%
O=C(NCC1CCOCC1)c1n[nH]cc1NC(=O)c1c(F)cccc1F — remaining binding (binding, competition with immobilised ligand; 1 µM): 100%
Cc1cnn2ncc(-c3ccnc(N(C)C)n3)c2c1 — remaining binding (binding, competition with immobilised ligand; 1 µM): 100%
COc1ccc2c(c1)O[C@@H](c1ccc(OC)c(OC)c1)C[C@H]2NC(=O)C1(c2ccc3c(c2)OC(F)(F)O3)CC1 — remaining binding (cell-free assay, competition with immobilised ligand; 1 µM): 100%
C=CC(=O)N1CCC(C(=O)NCC(=O)N2CCN(c3nc(-c4cnc(N)nc4C(F)F)nc(N4CCOCC4)n3)CC2)CC1 — remaining binding (binding, competition with immobilised ligand; 1 µM): 100%
CN(c1nccc(-c2cnn3ncccc23)n1)C1CC1 — remaining binding (binding; 1 µM): 85%
O=C(c1ccc(Nc2ncc(Cl)c(-c3cc4ccccc4s3)n2)cc1)N1CCC(N2CCCC2)CC1 — remaining binding (binding, competition with immobilised ligand; 1 µM): 90%
CO[C@@H](C)c1c(Nc2ccc([C@H](N(C)C(=O)C3CCS(=O)(=O)CC3)C(F)(F)F)cc2)cnc2cc(Cl)nn12 — remaining binding (cell-free assay, competition with immobilised ligand; 1 µM): 80%
